TNAP inh hiacc: blocks human TNAP under high phosphate acceptor concentration | P05186 | purified TNAP, CDP-star luminescence, 1 M DEA | inhibition, % at 20 µM | 0.03% of 200,000 active | AID 1135;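 active means over 50% inhibition of tissue-nonspecific alkaline phosphatase at 20 µM in the single-dose screen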
TNAP act hi DEA: TNAP (human) activation, high acceptor. P05186. purified TNAP, CDP-star luminescence, 1 M DEA, 30 min; active compounds read high; 0 = EDTA background, 1 = DMSO-only activity. activation factor at 20 µM. 200,000 tested, under 10 active;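 active means activation factor at least 2 at 20 µM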
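Control set: EDTA negative control, DMSO positive control / Assay system: human TNAP / Quantity: TNAP 1/800 final / Evaluation: TNAP activation factor scaled between EDTA and DMSO control wells / Measured by: luminescent substrate turnover signal / Compound dosing: one dose, 20 µM / Times: 30 min enzyme reaction at room temperature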
PMI act: increases human mannose-6-phosphate isomerase activity. purified human PMI, coupled resazurin fluorescence, 20 min; active compounds read high; 1 = vehicle control, 0 substrate-free wells. activation factor at 20 µM. 0.005% of 190,000 active. AID 1214;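 active means activation factor of 2 or more at 20 µM, relative to plate controls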
Target sequence (P34949 whole entry, looked up): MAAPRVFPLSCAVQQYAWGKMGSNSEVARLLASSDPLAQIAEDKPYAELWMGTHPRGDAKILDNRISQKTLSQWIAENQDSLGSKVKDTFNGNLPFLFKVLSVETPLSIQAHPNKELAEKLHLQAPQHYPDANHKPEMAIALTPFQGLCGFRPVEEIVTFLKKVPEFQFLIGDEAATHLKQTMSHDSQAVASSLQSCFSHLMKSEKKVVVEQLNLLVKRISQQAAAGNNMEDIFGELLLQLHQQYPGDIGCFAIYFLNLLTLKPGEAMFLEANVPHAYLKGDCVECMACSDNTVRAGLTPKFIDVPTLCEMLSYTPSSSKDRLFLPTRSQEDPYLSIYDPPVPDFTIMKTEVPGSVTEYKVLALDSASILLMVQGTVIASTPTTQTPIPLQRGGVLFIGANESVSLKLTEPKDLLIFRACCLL
PMI act hi M6P: increases human PMI activity with near-saturating mannose 6-phosphate. P34949. coupled PMI enzyme assay, resazurin fluorescence, 20 min; active compounds read high; 1 = untreated enzyme, 0 = substrate-free blank. activation factor at 20 µM. 0.34% of 190,000 active. AID 1216;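 active means activation factor of 2 or more at 20 µM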
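Material: human phosphomannose isomerase with PGI, G6PDH, diaphorase coupling enzymes / Reagent: Man-6-P substrate 1.0 mM / Dosing: single compound dose of 20 µM, 1% DMSO final / Incubation: enzyme reaction with compound 20 min at room temperature / Signal: resorufin fluorescence (Ex 544/Em 590 nm) from resazurin via diaphorase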
TNAP inh no acc: inhibitors of human TNAP without phosphate acceptor; AID 1012; 0.26% of 200,000 active; inhibition, % at 20 µM; purified TNAP, CDP-star luminescence, 30 min; P05186;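 active means tissue-nonspecific alkaline phosphatase inhibition above about 50% at 20 µM in the single-dose screen, limit read from the data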
Large screens that a line does not name were inactive. Most compounds without a hit are left out; they make up all but 0.64% or so of the library.

O=C(Nc1cc(C(F)(F)F)ccc1N1CCCCC1)c1ccc(Br)o1	none
O=C(O)C/C=C(\NC(=O)OCc1ccccc1)C(=O)OCc1ccccc1	PMI act hi M6P 2.6
O=C(Nc1ccccc1N1CCCC1)c1cccnc1	PMI act hi M6P 2.1
COc1cccc(C(=O)N2CCN(Cc3ccccc3C(F)(F)F)CC2)c1	none
CN(C)S(=O)(=O)c1ccc(Cl)c(NC(=O)COC(=O)c2cc(-c3ccccc3)nc3ccccc23)c1	none
S=c1cnc2ccccc2[nH]1	PMI act hi M6P 2.1
O=c1[nH]c(Cc2ccccn2)nc2scc(-c3ccccc3Cl)c12	PMI act hi M6P 2.1
CCCCCCCCCOC(=O)C[n+]1csc(CCO)c1C	TNAP inh no acc 61.2
Cc1n[nH]c(C)c1S(=O)(=O)N1CCN(C(=O)c2ccco2)CC1	TNAP inh no acc 60
O=C1C2CC=CCC2C(=O)N1c1n[nH]c(Cc2ccccc2)n1 (configuration not stated)	TNAP inh no acc 95.6
CC(C(=O)NCC1CCCO1)N(C(=O)c1snc(C(N)=O)c1N)c1ccccc1 (configuration not stated)	none
CCN(CC(=O)Nc1ccc(N2CCOCC2)cc1)CC(=O)NC(C)(C)C	none
O=C(CSc1n[nH]c(-c2ccccc2F)n1)NCC(=O)Nc1ccc(F)c(F)c1F	TNAP inh no acc 89.4
Cc1nc(C/C(=N\Nc2ccccc2)c2ccc(O)cc2O)cs1	PMI act hi M6P 2.1
Nc1nc(SCC(=O)Nc2cccc(S(=O)(=O)N3CCCCCC3)c2)n[nH]1	none
NNc1nc(-c2ccccc2)cs1	PMI act hi M6P 2
O=C1CCCC2=C1C(c1ccncc1)n1c(nc3ccccc31)N2 (configuration not stated)	none
O=C(O)c1ccc(NC(CSCc2ccccc2F)C(=O)O)c([N+](=O)[O-])c1 (configuration not stated)	none
Cc1cc(C)c2nc3nc(C)c(C)cc3c(N)c2c1	none
CC(C)c1nc(SCC(=O)Nc2cccc(S(N)(=O)=O)c2)n[nH]1	TNAP inh no acc 57.0
CCC(=O)N1CCc2cc(S(=O)(=O)CCC(=O)Nc3cccc(C)n3)ccc21	none
CCOC(=O)C1=C(C)NC2=C(C(=O)CC(C)(C)C2)C1c1ccc(N(C)C)cc1 (configuration not stated)	none
NC(=O)/C(=C\c1cccnc1)NC(=O)c1ccccc1	none
O=C(Oc1cccc([N+](=O)[O-])c1)N1CCCCC1	none
CCn1nc(C)cc1C(=O)N1CCCC(CCC(=O)NCc2ccccc2F)C1 (configuration not stated)	none
Cc1ccc2nc(SCC(=O)Nc3cccc(S(=O)(=O)N(C)C)c3)[nH]c2c1	none
Cc1cccc(C)c1N1CCN(C(=O)N2CCCCC2)CC1	PMI act hi M6P 2
CC1(C)CC(=O)C(CC(=O)Nc2cc(C(F)(F)F)ccc2Cl)C(=O)C1	TNAP inh no acc 52
CC1CC(=O)C2=C(C1)Nc1nc3ccccc3n1C2c1cccnc1 (configuration not stated)	TNAP inh no acc 53
Fc1ccc(-c2n[nH]c(=S)c3ccccc23)cc1	PMI act hi M6P 2.4
COc1ccc(OC)c(Cc2nnc(CCC(=O)NCc3ccsc3)o2)c1	none
COC(=O)C1=NN(C(C)=O)C2(CC(=O)N(c3cc(C)cc(C)c3)C2=O)C1 (configuration not stated)	none
O=C(O)c1ccc(-n2cc(-c3cc4ccccc4oc3=O)[nH]c2=S)cc1	PMI act hi M6P 2.4
Cc1cc(-c2ccc(NC(=O)[C@@H]3CCCC[C@@H]3C(=O)O)c(C)c2)ccc1NC(=O)[C@@H]1CCCC[C@@H]1C(=O)O	none
CC1(C)CC(=O)c2cc(C(=O)Nn3cnnc3)c(=O)n(-c3ccccc3)c2C1	none
Cc1cc(=O)[nH]c(N=N/C(=N/Nc2ccc(O)cc2)c2ccccc2)n1	PMI act hi M6P 2.3
CS/C(=N\S(=O)(=O)c1cccs1)NC(=O)CSc1nc2ccccc2s1	PMI act hi M6P 2.4
CCOc1cc(/C=N/Nc2nc(Nc3ccccc3)nc(N3CCCCC3)n2)ccc1OCC(=O)O	none
COc1ccc(OC)c(C(=O)CSc2nc3ncccc3[nH]2)c1	TNAP inh no acc 63
O=C(c1cc(-c2ccccc2)n[nH]1)N1CCc2c([nH]c3ccccc23)C1c1ccccn1 (configuration not stated)	TNAP inh no acc 62
O=C(O)c1cc(-c2ccc(Cl)cc2)n[nH]1	TNAP inh no acc 83
COc1ccc(C(=O)/C(C#N)=N/Nc2cccc([N+](=O)[O-])c2)cc1	none
COc1cc(/C=C2/C(=O)c3cccc([N+](=O)[O-])c3C2=O)c(Br)cc1O	TNAP inh no acc 66.2
CC(=O)n1nc(-c2ccccc2)nc1NCc1ccc(N(C)C)cc1	TNAP inh no acc 50.1
CCc1n[nH]c2c1C(=O)CC(C)(C)C2	TNAP inh no acc 51
CCOc1ccc(-c2cc(C(=O)OC)[nH]n2)cc1	TNAP inh no acc 85.3
O=C(COC(=O)/C=C/c1ccc(Br)o1)NCCCN1CCCC1=O	none
COc1ccc(/C=N\NC(=O)c2ccc(=O)[nH]n2)cc1O	none
CCc1cc2cc(C)cc(C)c2[nH]c1=S	PMI act hi M6P 2.9
CN(C)c1ccc(/C=C/c2ccc3ccccc3[n+]2C)cc1	TNAP inh hiacc 57, TNAP inh no acc 57
COC(=O)c1cc(-c2cccc(OC)c2)n[nH]1	none
S=C(NC1CCCC1)NN1CCOCC1	none
CC(C)(C)N/N=C/c1c(O)n(-c2ccc(Cl)cn2)c(=O)c2ccccc12	PMI act hi M6P 2.5
Cc1c(CCO)sc[n+]1CC(=O)OCCC12CC3CC(CC(C3)C1)C2	TNAP inh no acc 61.9
Cc1cc(C)c2c(N)c(C(=O)NCc3ccco3)sc2n1	PMI act hi M6P 2
O=C(NC(=S)Nc1cccc(NC(=O)c2ccccc2)c1)c1cccc([N+](=O)[O-])c1	none
Cc1ccc(NC(=O)Cc2cc(C(=O)O)c3ccccc3n2)c(C)c1	none
COc1ccc(-c2cc(C(=O)NN)[nH]n2)cc1OC	none
O=C(CSc1ccc(F)cc1)NCCSc1ccccc1	none
COC(=O)c1cc(-c2ccc(OC)cc2)n[nH]1	TNAP inh no acc 94.3
COC(=O)c1ccc(S(=O)(=O)N2CCCCCC2)cc1	none
Nc1nc(-c2ccc(Cl)cc2)nn1C(=O)c1cccnc1	TNAP inh no acc 57.6
O=C(CC1C(=O)NCCN1Cc1ccccc1C(F)(F)F)NCCc1ccccn1 (configuration not stated)	none
CN(C)c1ccc(/C=C/C(=O)c2ccccc2O)cc1	none
O=C(N/N=C/c1cccnc1)C(O)(c1ccccc1)c1ccccc1	none
CC(=O)/C(=N\Nc1ccc(C)cc1)N1CCOCC1	PMI act hi M6P 2.6
CN(C)c1ccc(/C=C/c2ccncc2)cc1	none
CC(C)(C)c1ccc(/C=N/Nc2cccc(C(=O)O)c2)cc1	PMI act hi M6P 2
